Tests used:
[1] = biological target: Dihydroorotate dehydrogenase (quinone), mitochondrial (Homo sapiens, UniProt Q02127); assay: Inhibition of recombinant human DHODH activity after 20 mins by DCIP dye based colorimetric analysis in presence of 1 mM L-dihydroorotate and 0.1 mM CqD
[2] = system: A-375 (human melanoma); assay: Antiproliferative activity against human A375 cells for 24 hrs by MTT assay; settings: A-375, 24 h
[3] = system: A-375; assay: Antiproliferative activity against human A375 cells at 11.11 ug/ml for 24 hrs by MTT assay; assay type: functional; settings: A-375, 24 h
How it was run: (§1)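 HEP-3B or A-375 cells were grown in DMEM with 10% FBS, 5% HBSS, penicillin, streptomycin and amphotericin B at 37 C and 5% CO2. Cells were seeded at 2 × 10^4 per well and preincubated for 24 h. They were then exposed to ten 1:3 serial dilutions from a top concentration of 100, made from 2% DMSO stocks. MTT was added for 3 h, formazan was dissolved in DMSO, and A550 was read. Wells were run in triplicate across three independent experiments. IC50 came from dose-response curves.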

[4] = system: A-375; assay: Antiproliferative activity against human A375 cells at 3.7 ug/ml for 24 hrs by MTT assay; assay type: functional; settings: A-375, 24 h
How it was run: as §1

[5] = system: A-375; assay: Antiproliferative activity against human A375 cells at 33.33 ug/ml for 24 hrs by MTT assay; assay type: functional; settings: A-375, 24 h
How it was run: as §1

[6] = Antiproliferative activity against human Hep3B cells at 33.33 ug/ml for 24 hrs by MTT assay; assay type: functional, Hep 3B2
How it was run: as §1

[7] = system: A-375; assay: Antiproliferative activity against human A375 cells at 0.01 ug/ml for 24 hrs by MTT assay; assay type: functional; settings: A-375, 24 h
How it was run: as §1

[8] = system: A-375; assay: Antiproliferative activity against human A375 cells at 0.41 ug/ml for 24 hrs by MTT assay; assay type: functional; settings: A-375, 24 h
How it was run: as §1

[9] = system: HEP-3B (human hepatoma); assay: Antiproliferative activity against human Hep3B cells for 24 hrs by MTT assay
[10] = Antiproliferative activity against human Hep3B cells at 0.05 ug/ml for 24 hrs by MTT assay; assay type: functional, Hep 3B2
How it was run: as §1

[11] = Antiproliferative activity against human Hep3B cells at 1.23 ug/ml for 24 hrs by MTT assay; assay type: functional, Hep 3B2
How it was run: as §1

[12] = Antiproliferative activity against human Hep3B cells at 0.14 ug/ml for 24 hrs by MTT assay; assay type: functional, Hep 3B2
How it was run: as §1

[13] = system: A-375; assay: Antiproliferative activity against human A375 cells at 0.05 ug/ml for 24 hrs by MTT assay; assay type: functional; settings: A-375, 24 h
How it was run: as §1

[14] = Antiproliferative activity against human Hep3B cells at 0.02 ug/ml for 24 hrs by MTT assay; assay type: functional, Hep 3B2
How it was run: as §1

[15] = Antiproliferative activity against human Hep3B cells at 0.41 ug/ml for 24 hrs by MTT assay; assay type: functional, Hep 3B2
How it was run: as §1

[16] = Antiproliferative activity against human Hep3B cells at 0.01 ug/ml for 24 hrs by MTT assay; assay type: functional, Hep 3B2
How it was run: as §1

[17] = system: A-375; assay: Antiproliferative activity against human A375 cells at 100 ug/ml for 24 hrs by MTT assay; assay type: functional; settings: A-375, 24 h
How it was run: as §1

[18] = system: A-375; assay: Antiproliferative activity against human A375 cells at 0.14 ug/ml for 24 hrs by MTT assay; assay type: functional; settings: A-375, 24 h
How it was run: as §1

[19] = system: A-375; assay: Antiproliferative activity against human A375 cells at 1.23 ug/ml for 24 hrs by MTT assay; assay type: functional; settings: A-375, 24 h
How it was run: as §1

[20] = Antiproliferative activity against human Hep3B cells at 100 ug/ml for 24 hrs by MTT assay; assay type: functional, Hep 3B2
How it was run: as §1

[21] = Antiproliferative activity against human Hep3B cells at 11.11 ug/ml for 24 hrs by MTT assay; assay type: functional, Hep 3B2
How it was run: as §1

[22] = system: A-375; assay: Antiproliferative activity against human A375 cells at 0.02 ug/ml for 24 hrs by MTT assay; assay type: functional; settings: A-375, 24 h
How it was run: as §1

[23] = Retention time of compound by HPLC analysis; assay type: physicochemical
[24] = Antiproliferative activity against human Hep3B cells at 3.7 ug/ml for 24 hrs by MTT assay; assay type: functional, Hep 3B2
How it was run: as §1

Chain of Dihydroorotate dehydrogenase (quinone), mitochondrial (Q02127 whole entry): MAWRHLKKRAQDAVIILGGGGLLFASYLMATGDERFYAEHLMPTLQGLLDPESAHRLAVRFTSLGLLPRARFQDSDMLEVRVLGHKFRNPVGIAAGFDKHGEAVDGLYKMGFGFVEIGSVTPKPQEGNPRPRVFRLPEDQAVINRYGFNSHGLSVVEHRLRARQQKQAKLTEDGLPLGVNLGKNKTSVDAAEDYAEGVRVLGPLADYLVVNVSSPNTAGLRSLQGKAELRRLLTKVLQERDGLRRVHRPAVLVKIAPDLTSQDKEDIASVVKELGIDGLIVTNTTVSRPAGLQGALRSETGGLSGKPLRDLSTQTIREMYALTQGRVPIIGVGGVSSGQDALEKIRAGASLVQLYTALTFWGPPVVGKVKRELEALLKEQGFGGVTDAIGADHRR

Structure (SMILES) | IC50 [2] [µM] | inhibition at 11.11 µg/mL [3] [%] | inhibition at 3.7 µg/mL [4] [%] | inhibition at 33.33 µg/mL [5] [%] | inhibition at 33.33 µg/mL [6] [%] | inhibition at 0.01 µg/mL [7] [%] | inhibition at 0.41 µg/mL [8] [%] | IC50 [9] [µM] | inhibition at 0.05 µg/mL [10] [%] | inhibition at 1.23 µg/mL [11] [%] | inhibition at 0.14 µg/mL [12] [%] | inhibition at 0.05 µg/mL [13] [%] | inhibition at 0.02 µg/mL [14] [%] | inhibition at 0.41 µg/mL [15] [%] | inhibition at 0.01 µg/mL [16] [%] | inhibition at 100 µg/mL [17] [%] | inhibition at 0.14 µg/mL [18] [%] | inhibition at 1.23 µg/mL [19] [%] | inhibition at 100 µg/mL [20] [%] | inhibition at 11.11 µg/mL [21] [%] | also measured
COc1ccc2nc(C(=O)Nc3ccc(-c4ccccc4)cc3)c(C)c(O)c2c1 | 18.1 | 36.2 | 27.2 | 46.2 | 48.4 | 0.13 | 7.62 | 50.6 | 1.23 | 14.2 | 3.52 | 1.98 | 0.96 | 7.58 | 0.35 | 66.9 | 3.05 | 18.7 | 79.3 | 36.2 | IC50 [1]: 2.28 µM; inhibition at 0.02 µg/mL [22]: 0.56%; Retention_time [23]: 6.4 min; inhibition at 3.7 µg/mL [24]: 23.5%
Cc1ccc2nc(C(=O)Nc3c(F)cc(-c4cccc(F)c4)cc3F)c(C)c(O)c2c1 | > 100 | 17.9 | 16.2 | 26.5 | 37.3 | 0.1 | 1.35 | 90.5 | 1.52 | 11.2 | 2.34 | 0.96 | 0.98 | 5.25 | 0.22 | 56.4 | 1.06 | 3.04 | 68.3 | 25.5 | inhibition at 0.02 µg/mL [22]: 0.38%; Retention_time [23]: 8.8 min; inhibition at 3.7 µg/mL [24]: 19.2%
CCc1ccc2nc(C(=O)Nc3c(F)cc(-c4cccc(F)c4)cc3F)c(C)c(O)c2c1 | 15.8 | 26.4 | 17.9 | 28.4 | 56.3 | -0.35 | 3.56 | 8.13 | 5.62 | 23.5 | 11.2 | 0.68 | 2.05 | 16.2 | 0.74 | 47.2 | 1.57 | 12.2 | 63.2 | 46.3 | IC50 [1]: 3.21 µM; inhibition at 0.02 µg/mL [22]: -0.12%; Retention_time [23]: 6.3 min; inhibition at 3.7 µg/mL [24]: 31.2%
CCOc1ccc2nc(C(=O)Nc3c(F)cc(-c4cccc(F)c4)cc3F)c(C)c(O)c2c1 | > 100 | 15.3 | 4.56 | 16.3 | 11.2 | 0.23 | 2.05 | > 100 | -0.04 | 1.03 | 0.01 | 1.02 | -0.32 | 0.26 | -0.5 | 37.9 | 1.54 | 2.96 | 33.2 | 2.03 | inhibition at 0.02 µg/mL [22]: 0.68%; Retention_time [23]: 7.2 min; inhibition at 3.7 µg/mL [24]: 1.56%
Cc1ccc2nc(C(=O)Nc3c(F)cc(-c4cccc(F)c4)cc3F)c(C)c(C(=O)O)c2c1 | 31.6 | 19.2 | 9.25 | 26.3 | 41.2 | -1.05 | 1.53 | 26 | 2.11 | 21.3 | 6.34 | 0.35 | 1.05 | 15.2 | 0.36 | 37.3 | 0.98 | 3.65 | 75.2 | 35.6 | inhibition at 0.02 µg/mL [22]: 0.02%; Retention_time [23]: 7 min; inhibition at 3.7 µg/mL [24]: 31.3%
CCOc1ccc2nc(C(=O)Nc3c(F)cc(-c4cccc(F)c4)cc3F)c(C)c(C(=O)O)c2c1 | 5.8 | 48.3 | 35.2 | 51.2 | 38.6 | 0.3 | 11.2 | 14.9 | 0.98 | 17.9 | 2.06 | 1.96 | 0.05 | 5.34 | -0.12 | 72.3 | 3.05 | 26.6 | 65.3 | 33.2 | IC50 [1]: 2.83 µM; inhibition at 0.02 µg/mL [22]: 1.02%; Retention_time [23]: 6.8 min; inhibition at 3.7 µg/mL [24]: 26.5%
COc1ccc2nc(C(=O)Nc3c(F)cc(-c4cccc(F)c4)cc3F)c(C)c(C(=O)O)c2c1 | 14.3 | 35.2 | 24.6 | 44.5 | 7.24 | 0.05 | 3.87 | > 100 | -0.66 | 1.05 | 0.02 | 1.05 | -0.57 | 0.68 | -0.68 | 58.7 | 2.06 | 10.2 | 28.3 | 2.34 | inhibition at 0.02 µg/mL [22]: 0.13%; Retention_time [23]: 6.9 min; inhibition at 3.7 µg/mL [24]: 1.62%
